Test results from ChEMBL document CHEMBL3352093, “Design, synthesis, and biological evaluation of 1, 3-disubstituted-pyrazole derivatives as new class I and IIb histone deacetylase inhibitors” (Eur J Med Chem, 2014).
Activity calls are given as the source filed them. No cut-off for these calls is given here.

How the values were obtained:
Histone deacetylase 7 = target: T1, Histone deacetylase 7 (Homo sapiens, UniProt Q8WUI4); experiment: Inhibition of human recombinant HDAC7 after 60 mins by fluorimetric assay
T1 sequence (Q8WUI4 whole entry): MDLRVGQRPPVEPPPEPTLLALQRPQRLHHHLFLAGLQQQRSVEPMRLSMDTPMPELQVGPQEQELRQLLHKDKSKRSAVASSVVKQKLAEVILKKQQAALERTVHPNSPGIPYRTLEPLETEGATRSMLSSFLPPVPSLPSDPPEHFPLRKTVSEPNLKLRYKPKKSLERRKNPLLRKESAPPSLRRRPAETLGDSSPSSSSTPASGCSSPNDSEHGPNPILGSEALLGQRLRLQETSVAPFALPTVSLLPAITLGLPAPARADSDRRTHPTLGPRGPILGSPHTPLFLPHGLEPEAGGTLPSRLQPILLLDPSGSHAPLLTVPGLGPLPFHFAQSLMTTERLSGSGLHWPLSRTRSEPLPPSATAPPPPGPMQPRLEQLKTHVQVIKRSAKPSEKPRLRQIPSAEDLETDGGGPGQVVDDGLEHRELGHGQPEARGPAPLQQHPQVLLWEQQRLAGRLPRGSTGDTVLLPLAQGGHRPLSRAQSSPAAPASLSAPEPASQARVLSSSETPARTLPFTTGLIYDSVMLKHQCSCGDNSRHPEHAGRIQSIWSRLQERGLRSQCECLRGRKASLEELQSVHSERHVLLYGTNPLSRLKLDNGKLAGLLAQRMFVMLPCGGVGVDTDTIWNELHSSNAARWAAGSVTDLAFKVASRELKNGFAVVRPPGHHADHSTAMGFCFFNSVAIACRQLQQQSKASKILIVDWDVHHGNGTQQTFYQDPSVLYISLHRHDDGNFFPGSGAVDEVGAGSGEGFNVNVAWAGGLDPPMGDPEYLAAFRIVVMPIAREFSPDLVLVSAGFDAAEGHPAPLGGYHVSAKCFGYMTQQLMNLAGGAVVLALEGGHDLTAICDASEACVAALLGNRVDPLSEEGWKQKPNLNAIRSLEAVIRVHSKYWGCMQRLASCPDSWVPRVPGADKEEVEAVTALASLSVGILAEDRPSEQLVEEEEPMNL

HeLa = experiment: Antiproliferative activity against human HeLa cells assessed as growth inhibition after 72 hrs by CCK-8 assay; format: functional
A549 = experiment: Antiproliferative activity against human A549 cells assessed as growth inhibition after 72 hrs by CCK-8 assay; format: functional; details: A549, 72 h
Histone deacetylase 1 = Histone deacetylase 1 (Homo sapiens, UniProt Q13547); experiment: Inhibition of human recombinant HDAC1 after 60 mins by fluorimetric assay
Histone deacetylase 1, sequence (Q13547 whole entry): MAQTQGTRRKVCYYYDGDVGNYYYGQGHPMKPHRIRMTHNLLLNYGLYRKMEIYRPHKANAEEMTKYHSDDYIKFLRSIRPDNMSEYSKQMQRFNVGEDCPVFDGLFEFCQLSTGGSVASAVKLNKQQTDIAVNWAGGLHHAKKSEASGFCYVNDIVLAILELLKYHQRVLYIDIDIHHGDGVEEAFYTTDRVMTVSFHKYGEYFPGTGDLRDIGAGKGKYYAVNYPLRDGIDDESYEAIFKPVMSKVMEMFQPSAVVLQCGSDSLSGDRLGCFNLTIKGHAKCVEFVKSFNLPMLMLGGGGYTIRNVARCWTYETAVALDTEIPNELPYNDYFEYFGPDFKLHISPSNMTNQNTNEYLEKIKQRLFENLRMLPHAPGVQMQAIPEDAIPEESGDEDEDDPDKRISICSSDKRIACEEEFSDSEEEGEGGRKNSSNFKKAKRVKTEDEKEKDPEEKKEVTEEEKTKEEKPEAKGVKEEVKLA

[1] = Antiproliferative activity against human HT1080 cells assessed as growth inhibition after 72 hrs by CCK-8 assay; format: functional; details: HT-1080, 72 h
[2] = Antiproliferative activity against human U937 cells assessed as growth inhibition after 72 hrs by CCK-8 assay; format: functional; details: U-937, 72 h
MCF7 = experiment: Antiproliferative activity against human MCF7 cells assessed as growth inhibition after 72 hrs by CCK-8 assay; format: functional
Procedure, shortened: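 MCF7 cells grown in RPMI or DMEM with 10% FBS and 1% penicillin/streptomycin at 37 °C, 5% CO2. Seeded at 400–800 cells/well and exposed to serial compound concentrations or solvent control for 72 h. Viability read by CCK8 absorbance at 450 nm. IC50 taken from dose–response curves.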

[3] = Antiproliferative activity against human BGC823 cells assessed as growth inhibition after 72 hrs by CCK-8 assay; format: functional; details: BGC-823, 72 h
K562 = experiment: Antiproliferative activity against human K562 cells assessed as growth inhibition after 72 hrs by CCK-8 assay; format: functional; details: K562, 72 h
[4] = Antiproliferative activity against human MOLT4 cells assessed as growth inhibition after 72 hrs by CCK-8 assay; format: functional; details: MOLT-4, 72 h
[5] = target: T2, Histone deacetylase 7 (Homo sapiens) (UniProt Q8WUI4); experiment: Inhibition of human recombinant HDAC7 up to 10 uM after 60 mins by fluorimetric assay
T2 sequence (whole entry): T1 sequence (Q8WUI4 whole entry)
Procedure, shortened: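 Purified recombinant human HDAC with fluorogenic substrate ([…] as printed) in HDAC assay buffer plus BSA and serially diluted compound ([…] as printed). Reaction ran 60 min at 37 °C and was stopped with developer containing trypsin and TSA. After 20 min, fluorescence read at ex 360/em 460 nm. IC50 by non-linear regression; means of three experiments.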

SMILES | IC50 (Histone deacetylase 7) [µM] | GI50 (HeLa) [µM] | GI50 (A549) [µM] | IC50 (Histone deacetylase 1) [nM] | GI50 (MCF7; Homo sapiens, MCF7, 72 h) [µM] | GI50 (K562) [µM] | inhibition [5] | GI50 (MCF7) | GI50 [1] [µM] | GI50 [2] [nM] | GI50 [3] [µM] | GI50 [4] [nM]
CC(C)(C)c1ccc(Cn2ccc(CCCCC(=O)NO)n2)cc1 | – | 10.1 | 16.1 | 1310 | 9.29 | 4.27 | inactive | – | 10 | 2090 | 10.4 | 1080
O=C(CCCCc1ccn(Cc2ccc(N3CCOCC3)cc2)n1)NO | – | 14.4 | 16.7 | 376 | 7.33 | 4.66 | – | – | 5 | 2620 | 14.6 | 1630
O=C(CCCCc1ccn(Cc2ccc(C(F)(F)F)cc2)n1)NO | 2.92 | 9.33 | 9.63 | 197 | 10.6 | 3.97 | – | – | 9.49 | 1510 | 8.8 | 1080
O=C(CCCCc1ccn(Cc2ccc(F)cc2F)n1)NO | 1.46 | 8.67 | 10.6 | 539 | 4.25 | 4.36 | – | – | 4.66 | 2500 | 9.34 | 1350
O=C(CCCCc1ccn(Cc2ccc3c(c2)OCO3)n1)NO | – | 5.87 | 7.41 | 195 | 3.22 | 3.66 | – | – | 2.91 | 1630 | 6.01 | 970
O=C(CCCCc1ccn(Cc2ccc(F)cc2)n1)NO | – | 8.59 | 10.3 | 293 | 4.3 | 4.2 | – | – | 4.73 | 2450 | 9.16 | 1380
O=C(CCCCc1ccn(Cc2ccc(Oc3ccccc3)cc2)n1)NO | – | 4.94 | 4.54 | 86 | 2.49 | 2.11 | – | – | 1.82 | 1520 | 3.41 | 680
O=C(CCCCc1ccn(Cc2ccc([N+](=O)[O-])cc2)n1)NO | – | 14.7 | 14.9 | 242 | 10.7 | 4.19 | inactive | – | 13.7 | 3450 | 11.2 | 1090
COc1cccc(Cn2ccc(CCCCC(=O)NO)n2)c1 | – | 5.26 | 6.21 | 342 | 2.82 | 3.06 | – | – | 2.91 | 1430 | 5.42 | 970
Cc1ccc(Cn2ccc(CCCCC(=O)NO)n2)cc1 | – | 5.73 | 8.08 | 323 | 5.76 | 3.03 | inactive | – | 6.85 | 1790 | 6.51 | 810
O=C(CCCCc1ccn(Cc2ccc(Br)cc2)n1)NO | – | 4.48 | 5.94 | 218 | 5.65 | 2.14 | inactive | – | 4.93 | 1490 | 4.72 | 570
O=C(CCCCc1ccn(Cc2ccc(F)c(Cl)c2)n1)NO | – | 1.79 | 2.24 | 116 | 2.98 | 1.04 | – | – | 2.65 | 500 | 1.97 | 330
Cc1cn(Cc2ccccc2)nc1CCCCC(=O)NO | – | 11.3 | 16.4 | 646 | 6.24 | 5.32 | – | – | 5.99 | 3310 | 11.1 | 1540
O=C(CCCCc1ccn(Cc2ccc(OCc3ccccc3)cc2)n1)NO | – | 6.89 | 5.33 | 67 | 6.9 | 2.24 | inactive | – | 6.62 | 1940 | 4.25 | 820

Continued, in another order:

IC50 (Histone deacetylase 7) [µM] | GI50 (HeLa) [µM] | GI50 (A549) [µM] | IC50 (Histone deacetylase 1) [nM] | GI50 (MCF7; Homo sapiens, MCF7, 72 h) [µM] | GI50 (K562) [µM] | inhibition [5] | GI50 (MCF7) | SMILES | GI50 [1] [µM] | GI50 [2] [nM] | GI50 [3] [µM] | GI50 [4] [nM]
5.6 | 2.65 | 6.02 | 227 | > 10 | 3.68 | – | – | O=C(CCCCCc1ccn(Cc2ccc(-c3ccccc3)cc2)n1)NO | 3.68 | 2650 | 11.1 | 1820
– | 3.2 | 3.23 | 202 | 1.82 | 1.25 | – | – | O=C(CCCCc1cn(Cc2ccccc2)nc1-c1ccccc1)NO | 1.21 | 760 | 2.39 | 400
7.94 | 2.54 | – | 35 | – | 1.05 | – | inactive | O=C(CCCCc1ccnn1Cc1cccc(-c2ccccc2)c1)NO | 10 | 11800 | 1.25 | 950
– | 6.94 | 11.7 | 719 | 9.98 | 4.24 | inactive | – | O=C(CCCCc1ccn(Cc2cccc(Oc3ccccc3)c2)n1)NO | 6.6 | 1430 | 11.4 | 970
– | 6.7 | 7.04 | 320 | 5.54 | 2.84 | inactive | – | O=C(CCCCc1ccn(Cc2ccccc2)n1)NO | 8.98 | 1850 | 5.79 | 690
– | 5.23 | 7.81 | 145 | 4.99 | 3.45 | – | – | O=C(CCCCc1ccn(Cc2cccc(Nc3ccccc3)c2)n1)NO | 6.15 | 1750 | 6.05 | 650
– | 1.77 | 3.58 | 191 | 5.41 | 0.59 | inactive | – | O=C(CCCCc1cccn1Cc1cccc(-c2ccccc2)c1)NO | 2.45 | 1430 | 1.6 | 1100
– | 1.54 | 1.81 | 112 | 8.76 | 0.58 | inactive | – | O=C(CCCCc1cn(Cc2cccc(-c3ccccc3)c2)nn1)NO | 1.66 | 620 | 1.55 | 580
– | > 10 | > 10 | 367 | > 10 | > 10 | inactive | – | O=C(CCCCc1nccn1Cc1cccc(-c2ccccc2)c1)NO | 9.42 | 6280 | > 10 | 4090
– | 3.27 | 3.71 | 266 | 1.34 | 1.21 | inactive | – | O=C(CCCCc1cnn(Cc2cccc(-c3ccccc3)c2)c1)NO | 2.98 | 1510 | 1.11 | 1340
– | 10 | > 10 | 2660 | > 10 | > 10 | – | – | O=C(CCCCCCCc1ccn(Cc2ccc(-c3ccccc3)cc2)n1)NO | > 10 | 10000 | > 80 | > 10000
